Screening results as filed in PubChem BioAssay.
Shown are actives, neighbours in structure and some others; about 3.4% of the full set was active somewhere.
KCC2 mod – KCC2 (human) Cl- transport modulation. Q9H2X9. KCC2 cells, thallium flux FluoZin-2 fluorescence. B-score of Tl+ flux slope (higher = more flux/activation; lower = inhibition) at 10 µM. 190,000 compounds, 2.2% hits;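 active = thallium flux slope and its plate-corrected score both differing from the plate sample mean at a set confidence after two filtering rounds, in either direction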;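 note: slope of fluorescence scaled to starting intensity during 10 to 20 s after thallium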
ROMK primary – modulates human ROMK potassium channel activity; P48048; Tet-inducible ROMK, thallium flux fluorescence; actives lie on both sides; B-score at 10 µM; 130,000 compounds, 2% hits; AID 1918;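 active = signal ratio slope over the read window, or its plate-corrected B-score, at least 3 SD from the plate mean, either direction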;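 note: B-score of the F/F0 ratio slope over 7 to 12 s after thallium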
Mdm2 ligase inh – inhibitors of human Mdm2 E3 ubiquitin ligase; 210,000 compounds, 0.11% hits; signal enhancement, % at 5 µM; Q00987; cell-based MDM2 ubiquitination luciferase reporter, 2 h; 0 = plate control, 100 = twice control, blank-subtracted;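 active = signal enhancement of 30% or more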;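 note: luminescence tracks abundance of the self-degrading MDM2-luciferase fusion protein; higher signal means inhibition of MDM2 E3 ligase activity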
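System: stable MDM2–luciferase fusion reporter cells / Input: 2000 cells seeded into each well / Schedule: 4 h settle plus 2 h compound, 37 °C / Compound: single-point 5 µM / Buffer or medium: cells held in DMEM / Benchmarks: control and blank well means / Evaluation: percent signal gain over controls, blank-subtracted / Measured by: luciferase luminescence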
p97 inhibitor – inhibitors of human p97 ATPase | AID 1481 | inhibition, % at 8 µM | 220,000 compounds, 0.42% hits | P55072 | recombinant p97 ATPase, Kinase-Glo ATP luminescence, 3 h; in the data active = inhibition above about 15%;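 note: 0% = DMSO vehicle and 100% = wells lacking enzyme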
DTT redox prof – compounds producing H2O2 with reducing agent – biochemical, NIH compound library profiling, artefact control for MLSCN library redox annotation, primary screen | 200,000 compounds, 0.03% hits | DTT-dependent redox cycling H2O2, phenol red/HRP absorbance; 100% = 100 µM peroxide control, 0% = buffer | activation, % at 10 µM;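 active = activation of at least 50% relative to the plate's high and low controls in the primary single-dose screen; inactive = activation below 50%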;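 note: compound incubated with DTT at 0.8 mM final as the reducing agent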
PKD1 kinase inh – PKD1 (human) kinase inhibition; inhibition, % (no concentration beside the values); 200,000 compounds, 0.056% hits; PKD1 kinase fluorescence polarization assay; AID 797; Q15139; in the data active = inhibition above about 50%
ROMK retest – confirmation of human ROMK potassium channel modulators | 3,000 compounds, 54% hits | normalized thallium flux (F/F0 slope) at 10 µM | ROMK thallium flux, fluorescence ratio; active compounds read low | shares compounds with ROMK primary;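 active = Flux at 10 µM at least 3 SD below or above vehicle control mean in one or both replicates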
Starred values were filed as active, the others as inactive; x = no result given.

SMILES	KCC2 mod	ROMK primary	Mdm2 ligase inh	p97 inhibitor	DTT redox prof	PKD1 kinase inh	ROMK retest
O=C(CSc1ccc(-c2ccc(F)cc2)nn1)NCC1CCCO1 (stereo not given)	-2.3	-2.7	6	0	0	-7	x
CC(C)(C)c1ccc(N2C(=N)SCC2=O)cc1	-0.24	-9.3*	-2	-1	x	x	0.041*
COc1cc2[nH]c3c(N4CCN(c5ccc(Cl)cc5)CC4)ncnc3c2cc1OC	x	0.93	-2	1	0	-11	x
CCOC(=O)CNC(=O)CSc1ncnc2c1cnn2-c1ccc(C)cc1	0.086	-0.46	-10	8	4	0	x
CCOC(=O)C(NC(C)=O)C(=O)O (stereo not given)	0.018	x	-3	-2	3	-2	x
CCN=c1scc(-c2ccc3c(c2)NC(=O)CO3)n1N=C1CCCC1	-1.4	x	-16	-1	1	11	0.079
CC(C)CCNC(=O)C(c1ccc(O)cc1)N(C(=O)C1COc2ccccc2O1)c1cccc(O)c1 (stereo not given)	-0.97	-2.7*	-9	3	0	1	0.055*
CCOc1ccc(NC(=O)C2CCCN(S(=O)(=O)c3c(C)n[nH]c3C)C2)cc1 (stereo not given)	0.09	x	-16	-7	0	6	x
CC(=O)c1sc2nsc(SCCN3CCCCC3)c2c1N	0.11	x	-15	0	x	x	0.053*
CCN(CC)CCNC(=O)C1CCC(=O)N1CCc1ccccc1 (stereo not given)	x	0.24	-5	0	-1	-9	x
CSC1=NC(C(Cl)(Cl)Cl)N=C(c2ccc(C)cc2)N1 (stereo not given)	0.16	2.7*	-14	0	8	8	0.1*
C#CCOCCOCCOCCNc1nc(N2CCN(C(=O)[C@H](Cc3cc4ccccc4[nH]3)n3cc([C@@H](N)Cc4ccc(O)cc4)nn3)CC2)nc(N2CCN(C(=O)[C@H](Cc3cc4ccccc4[nH]3)n3cc([C@@H](N)CC(C)C)nn3)CC2)n1	-0.0018	x	-1	x	x	x	0.045*
O=C(Nc1nnc(COc2ccc(F)cc2)s1)Nc1ccccc1F	0.46	0	-17	-7	x	x	x
Cc1cccc(C)c1NC(=O)c1sccc1SCC#N	x	x	-3	0	1	14	x
O=C1CC(c2ccccc2)SC(N(c2ccccc2)c2ccccc2)=N1 (stereo not given)	-0.44	x	-3	2	0	-7	x
CC12COC3(P(=O)(c4ccccc4)c4ccccc4)CC1CCC23CP(=O)(c1ccccc1)c1ccccc1 (stereo not given)	-1.2	-2.9*	-3	-7	2	-6	0.051*
